Consider three compounds from ChEMBL document CHEMBL4808187, “Antiarrhythmic Hit to Lead Refinement in a Dish Using Patient-Derived iPSC Cardiomyocytes” (J Med Chem, 2021).

The source made the active and inactive calls. The calls are words filed in the database; no cut-off is given here.

Data set [1] in a line: Inhibition of sodium channel (unknown origin) expressed in HEK cells assessed as reduction in peak sodium current by automated patch clamp method. It counts as cell-based. The following applies: Homo sapiens, HEK293. Background: In patch-clamp work, channel activity is measured electrically.
A short description of data set [2]: Inhibition of potassium channel (unknown origin) expressed in CHO cells assessed as reduction in potassium current by automated patch clamp method. It counts as cell-based.
Data set [3] in a line: Antiarrhythmic activity in patient-derived hiPSC-CMs carrying LQT3 mutation assessed as cessation dose for cell beating. It counts as functional, Homo sapiens, iPSC-CM.
Data set [4] can be described thus: Antiarrhythmic activity in hiPSC-CMs assessed as dose for induction of early after depolarizations. The following applies: human, ipsc-cm.
The nature of data set [5]: Inhibition of sodium channel (unknown origin) expressed in HEK cells assessed as reduction in late inward sodium current by automated patch clamp method. It counts as cell-based. The following applies: Homo sapiens, HEK293.
The nature of data set [6]: Antiarrhythmic activity in patient-derived hiPSC-CMs carrying LQT3 mutation assessed as shortening dose of action potential. It counts as functional, Homo sapiens, iPSC-CM.
Data set [7] can be described thus: Antiarrhythmic activity in hiPSC-CMs assessed as cessation dose of cell beating. The following applies: human, ipsc-cm.
The nature of data set [8]: Antiarrhythmic activity in patient-derived hiPSC-CMs carrying LQT3 mutation assessed as fold shortening of action potential duration relative to control. It counts as functional, Homo sapiens, iPSC-CM.
The species named for a further data set is Homo sapiens. The data set can be described thus: Selectivity index, ratio of IC50 for potassium channel (unknown origin) expressed in HEK cells assessed as reduction in potassium current to IC50 for sodium channel (unknown origin) expressed in HEK cells assessed as reduction in late inward sodium current. It counts as cell-based.
Data set [9] in a line: Antiarrhythmic activity in patient-derived hiPSC-CMs carrying LQT3 mutation assessed as shortening of action potential duration. The following applies: ipsc-cm; read-out: EC50. It counts as functional, Homo sapiens.
The nature of data set [10]: Antiarrhythmic activity in hiPSC-CMs assessed as fold prolongation of action potential relative to control. The following applies: human, ipsc-cm.
Data set [11] can be described thus: Toxicity in BALB/c mouse assessed as central nervous system effects at 100 mg/kg, ip. It counts as organism-based. The following applies: in vivo.
A short description of data set [12]: Cmax in Sprague-Dawley rat at 25 mg/kg, po measured upto 25 hrs by LCMS analysis. It counts as ADME, organism-based. Further details: route oral, dose 25 mg/kg, time <=25. The following applies: in vivo.
A short description of data set [13]: Tmax in Sprague-Dawley rat at 5 mg/kg, iv measured upto 25 hrs by LCMS analysis. It counts as ADME, organism-based. The following applies: in vivo.
Data set [14] can be described thus: Metabolic stability in human liver S9 fraction assessed as compound remaining at 50 uM after 1 hr by HPLC method. It counts as ADME, subcellular. The following applies: read-out: Stabilty. The essentials:
(§1)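 Human liver microsomes (0.4–0.5 mg protein) or S-9 (1 mg) with 50 μM compound in 50 mM potassium phosphate pH 7.4 plus NADPH-generating system, 37 °C shaking for 0, 7, 15, 30, 60 min; stopped with cold acetonitrile; HPLC C18, isocratic water/acetonitrile with 0.05% TFA, UV 275.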

Data set [15] can be described thus: AUC in Sprague-Dawley rat at 25 mg/kg, po measured upto 25 hrs by LCMS analysis. It counts as ADME, organism-based. The following applies: in vivo. Also noted: route oral, dose 25 mg/kg, time <=25.
The nature of data set [16]: Half life in Sprague-Dawley rat at 25 mg/kg, po measured upto 25 hrs by LCMS analysis. It counts as ADME, organism-based. The following applies: in vivo.
Data set [17] is described as follows: Cmax in Sprague-Dawley rat at 5 mg/kg, iv measured upto 25 hrs by LCMS analysis. It counts as ADME, organism-based. Also noted: route intravenous, dose 5 mg/kg, time <=25. The following applies: in vivo.
Data set [18] in a line: Tmax in Sprague-Dawley rat at 25 mg/kg, po measured upto 25 hrs by LCMS analysis. It counts as ADME, organism-based. The following applies: in vivo.
The nature of data set [19]: Oral bioavailability in Sprague-Dawley rat at 25 mg/kg measured upto 25 hrs by LCMS analysis. It counts as ADME, organism-based. The following applies: in vivo.
A short description of data set [20]: Half life in Sprague-Dawley rat at 5 mg/kg, iv measured upto 25 hrs by LCMS analysis. The following applies: in vivo. It counts as ADME, organism-based.
Data set [21] can be described thus: AUC in Sprague-Dawley rat at 5 mg/kg, iv measured upto 25 hrs by LCMS analysis. It counts as ADME, organism-based. Further details: route intravenous, dose 5 mg/kg, time <=25. The following applies: in vivo.
Data set [22] in a line: Toxicity in BALB/c mouse assessed as lethargy at 100 mg/kg, ip monitored for 30 mins. It counts as organism-based. The following applies: in vivo, 0.5 h.
Data set [23] in a line: Metabolic stability in human liver microsomes assessed as compound remaining at 50 uM after 1 hr by HPLC method. It counts as ADME, Microsome. The following applies: read-out: Stabilty. In outline: as §1
Background: Liver microsomes are vesicles of endoplasmic reticulum, rich in cytochrome P450 enzymes.

Data set [24] in a line: Toxicity in ip dosed BALB/c mouse assessed as lethal dose. It counts as organism-based. The following applies: in vivo.
The test system of a further data set is Heart. As to the kind of experiment: Antiarrhythmic activity in H2O2-perfused Sprague-Dawley rat heart assessed as resolution of arrhythmias to normal sinus rhythm at 10 uM after 30 to 40 mins. It counts as functional, tissue-based. The following applies: time 30-40 min. In outline:
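Perfused ex vivo hearts from aged rats; continuous perfusion of H2O2 (0.1 mM) induces EADs and ectopic beats progressing to VT/VF; test compound perfused at 10 μM with H2O2 still present; rhythm followed for conversion to sinus rhythm.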

Data set [25] can be described thus: Toxicity in BALB/c mouse assessed as behavioral effects at 100 mg/kg, ip monitored for 30 mins. It counts as organism-based. The following applies: in vivo, 0.5 h. The essentials: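 Adult male BALB/c mice, four per compound, 100 mg/kg i.p.; behaviour (lethargy, immobilization, seizures, shaking) observed for 30 min; lethality recorded at 24 h.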

The term IC50 denotes the concentration needed to halve the response being measured. Broadly, the EC50 is the concentration that produces a half-maximal response. In the case of `Cc1ccc(C)c(OCC(N)C2CC2)c1.Cl` (centres undefined), the IC50 stood at 162 µM in [1], 98 µM in [2] and 51.8 µM in data set [5]. Moreover, the Activity in [3] turned out to be 200 µM; in [4], 66 µM; in [6], 66 µM; in [7], 200 µM. In addition, the “fold change (FC)” value in [8] is 1.11; in data set [10] it was 1.686. In addition, in the data set listed under Homo sapiens, the Ratio IC50 was found to be 1.9. In [9], the EC50 was 22 nM.
As usually defined, the Cmax is the peak of the concentration-time curve. In general, Tmax refers to the time from dosing to the highest level. One may read the AUC as the area under the concentration-time curve, a measure of exposure. In general, bioavailability refers to dose-corrected exposure relative to a reference, in per cent. Low readings indicate poor availability, high ones good availability. The term LD50 denotes the dose at which mortality reaches 50%. Regarding `Cl.N[C@H](COc1ccccc1C(F)(F)F)c1ccccc1`, the Activity result in [11] and in data set [22] was “Toxic” in each case. The Cmax was 226 ng/mL in [12] and 219 ng/mL in data set [17]. Besides, the Tmax in [13] was 10.2 min; in data set [18] it was 1.5 h. Further, the remaining at 1 h, 50 µM in [14] and in data set [23] was > 95% each time. Further, the exposure (AUC) in [15] amounted to 1008 ng·h/mL; in data set [21], 407 ng·h/mL. In addition, the t1/2 in data set [16] amounted to 6.5 h; in data set [20], 3.8 h. This compound displayed a bioavailability in [19] of 42%. Also, the LD50 in [24] was > 200 mg/kg.
Consider `Cl.N[C@@H](COc1ccccc1C(F)(F)F)c1ccccc1`, for which the Cmax came out at 258 ng/mL in data set [12] and 249 ng/mL in [17]. Also, the figures for the time of peak concentration (Tmax) in data set [13] and in data set [18] were 10.8 min and 1.5 h, respectively. The remaining at 1 h, 50 µM in data set [14] and in [23] was > 95% each time. The AUC in [15] was 1556 ng·h/mL; in data set [21] it was 280 ng·h/mL. For the same compound, the outcome in the data set with Heart was Active. The t1/2 in data set [16] was 5.3 h; in data set [20], 1.2 h. This compound also returned a bioavailability in [19] of 100%. For the same compound, the Activity entry in data set [25] is recorded as “Non-Toxic”. Besides, the LD50 in data set [24] was > 200 mg/kg.
